This series concerns MS2 coat protein. Briefly: apparent Kd, MS2 coat protein; higher = weaker binding; RNA-MaP array; FMN 200 µM where present. Summed up: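 SNAP-549-labelled MS2 coat protein, doubled from 0.7 or 1.5 nM to 3 µM, was titrated over designs transcribed by stalled E. coli RNA polymerase on Illumina sequencing-chip clusters. Titrations were run without and then with constant ligand in 100 mM Tris-HCl pH 7.5, 80 mM KCl, 4 mM MgCl2, BSA, DTT, yeast tRNA and Tween-20. The apparent Kd is the median of filtered per-cluster fits to green signal normalised to red-channel RNA signal and control-cluster median Fmax.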

Where [1] appears, read: designed as: OFF switch for flavin mononucleotide, no ligand.
Where [2] appears, read: ligand present: flavin mononucleotide, designed as: OFF switch for flavin mononucleotide.
The mark [3] stands for this setting: designed as: ON switch for flavin mononucleotide, no ligand.
Where [4] appears, read: ligand present: flavin mononucleotide, designed as: ON switch for flavin mononucleotide.

As usually defined, the apparent Kd is a dissociation constant that holds for the conditions of the assay. “GUGUAGAUAGGAUAUACGUGAGUCUAGCGAAGCUAGAUUCUACAUGAGGAUCACCCAUGUAGAAGGGUCUACAC”: the “apparent Kd” value reads like this: under setting [1], 16.1 nM; under setting [2], 18.6 nM.

For the sequence “AAUUGAAACGUAGGAUAUCGCACUAAUUUUAAACGAGAAGGACGUACAUGAGGAUCACCCAUGUUAAAUGGUGUAGAUUAGAUG”, the “apparent Kd” value was 156 nM under setting [1] and 692 nM under setting [2].

Turning to “AUGCCGUGCAGAGCGCGACGGCGAACAUGAGGAUCACCCAUGUAGGAUAUACUACACAAAGUGUAGUAGAAGGACGUGCGACAA”, the “apparent Kd” value is, setting by setting: under setting [1], 24.6 nM; under setting [2], 38.6 nM.

As for “CACGCGAAAAGGAGUACAUGAGGAUCACCCAUGUAGGGUGGGAGAAGGCCGGUCGAGAGGUUUAUGGAGGAUAUUUAGGUGUUG”, the “apparent Kd” value worked out at 78.8 nM under setting [3] and 52.5 nM under setting [4].

As to “AUGCCCUGAGGAUAUCUCAUCUCGCACAUGAGGAUCACCCAUGUUCUUCUCUGGGUUUCGAGAGAAGGCAGGCCUA”, the “apparent Kd” value is, setting by setting: under setting [1], 701 nM; under setting [2], 366 nM.

As for “AAUUUACAGGGAGGAUAUACAUGAGGAUCACCCAUGUAAUCAUAUGAUAUUUCUUUUGUAUGAGUGUAGAAGGCCCAACUACCA”, the “apparent Kd” value is 9.96 nM under setting [1] and 8.87 nM under setting [2].

On to “ACAUGAGGAUCACCCAUGUUAAACGAGGAUAUUUGACUGCACAUGAGGUUCACCCAUGUUCUGCCGAAGAAGGUGUAAAUAAUU”, for which the “apparent Kd” value reads like this: under setting [3], 39.2 nM; under setting [4], 31.2 nM.

Regarding “ACGACUAGAGGAUAUACAUGAGGAUCACCCAUGUAACUGUCAGGUGACUGACGGAGAUGUAGAAGGCUAGUCGA”, the “apparent Kd” value by setting is: under setting [1], 15.7 nM; under setting [2], 42.8 nM.

With “CCGGUGGCGCUAGUGGUGACUGCACAGGAUAUAGCGCUCACAUGAGGAUCACCCAUGUAAGGACGCUAGAAGGGUGAAAGUAUA”, the “apparent Kd” value under setting [3] came out at 59.9 nM and the “apparent Kd” value under setting [4] is 19.9 nM.

Regarding “AUAGAAGACUAGAAGGACCUAGUUGUAUAUUGUCGAGGUAUAUAGUUAGGUAGGAUAUGGGACAUGAGGAUCACCCAUGUCUUG”, the “apparent Kd” value by setting is: under setting [3], 8.51 nM; under setting [4], 7.75 nM.

With “GACUUGGCUACAUGAGGAUCACCCAUGUUUGACUGGAUCGAUUAGGAUAUAGUGAUAUGCAACAAUUAGAAGGGAUGUUUACGG”, the “apparent Kd” value under setting [3] was found to be 52.9 nM and the “apparent Kd” value under setting [4] stood at 42.2 nM.

Regarding “GGAUAGGACAGAGGAUAUACGUGCUAGAGAUACUAGCAAAAUUUCCUCACAUGAGGAUCACCCAUGUAGAAGGCUGCCCUAUCG”, the “apparent Kd” value under setting [1] was found to be 13.8 nM and the “apparent Kd” value under setting [2] came to 374 nM.

Take “GACUGAUUACAGAAGGUGUUUGACAUGAGGAUCACCCAUGUGUUAUUCAGUUUCAUUGAAUUUAACAAGGAUAUGUAUAUAUCA”: the “apparent Kd” value is 220 nM under setting [3] and 101 nM under setting [4].

For the sequence “CCUUUAAAGAUCCAAAAUUUCAACAUGAGGAUCACCCAUGUGCAGGAUAUCGUGCCAGUGAUGUACGAGAAGGGCAGACUCUGC”, the “apparent Kd” value by setting is: under setting [1], 119 nM; under setting [2], 149 nM.

For the sequence “UUUAUGUCAGGAUAUACAUGAGGAUCACCCAUGUAUAUCUUAAAAUAUACAUGGGUAUGUAGAAGGGACCUCCU”, the “apparent Kd” value by setting is: under setting [1], 86.5 nM; under setting [2], 77.1 nM.

In the case of “AAUAACAGAGGAUAUACUAUUUUAUGUGUUUAUUGUUUUAAACAUGAGGAUCACCCAUGUAGAAGGCUGAAUAA”, the “apparent Kd” value is, setting by setting: under setting [1], 29.3 nM; under setting [2], 44.3 nM.

For “AACAGGUUCACAUGAGGAUCACCCAUGUUAGCCUAACGUAGGAGAAGGACGGUAGCUGGGCUGACGUAGGAUAUCCUACUGUGA”, the “apparent Kd” value amounted to 9.22 nM under setting [3] and 4.8 nM under setting [4].

Turning to “UGAUCUAUGUAGAAGGCCCAUAUCUAUAUUUAGGGAGGAUAUACAUGAGGAUCACCCAUGUGUAGAGCUGGUGGACUGGUCAGC”, the “apparent Kd” value runs as follows: under setting [1], 92.8 nM; under setting [2], 234 nM.

With “AAUUUACAGGCAGGAUAUACAUGAGGAUCACCCAUGUAAUCAUAUGAUAUUUUUUUUGUAUGAGUGUAGAAGGGCCAAAUAAAA”, the “apparent Kd” value under setting [1] worked out at 7.79 nM and the “apparent Kd” value under setting [2] is 7.99 nM.

Turning to “AAGUAGGCAGGAUAUACAUGAGGAUCACCCAUGUGCCCAUGAAAGGUACUUUCGAAAGGUAGAAGGGCCUACAA”, the “apparent Kd” value under setting [1] is 16.5 nM and the “apparent Kd” value under setting [2] is 35.6 nM.

In the case of “GACGUACAUGAGGAUCACCCAUGUACAGACGUACAAGGAUAUGUGUGGAAACCGUACUAUACAGAAGGUGUUUGUC”, the “apparent Kd” value reads like this: under setting [3], 15.7 nM; under setting [4], 15 nM.

“GGUCCAUCAUGAGGAUAUGGCACCUUAUUGGUGCCAGAAGGCAUGUCUAUAGACAUGAGGAUCACCCAUGUAAUAAAUUGGACC”: the “apparent Kd” value runs as follows: under setting [3], 790 nM; under setting [4], 46.4 nM.

With “AGGGAUAAAGGAUAUACAUGAGGAUCACCCAUGUUGAGGAAGGUUAGAGGUGGCGAUAGUAGAAGGUUAGGUAG”, the “apparent Kd” value is, setting by setting: under setting [1], 89.2 nM; under setting [2], 54.7 nM.

For the sequence “GCAGGAUAAGUCAGGAUAUACCUAUGGAUACAUAGGUAGAAGGGACAUGAGGAUCACCCAUGUGACUCGCCUGC”, the “apparent Kd” value under setting [1] came to 29.5 nM and the “apparent Kd” value under setting [2] was 100 nM.

On to “GCGAACUGUGUAGGAUAUUGAGCACUUUUGGAGCAAGAAGGACACCAAGUGCUGACUAUACAUGAGGAUCACCCAUGUUCAGCA”, for which the “apparent Kd” value came out at 30.9 nM under setting [3] and 17.1 nM under setting [4].

Regarding “AGAGAUACGCUCGUCGGAAAGCGACAUGAGGAUCACCCAUGUAGAAGGCGAUGCGCAACUCGCAUUGAGGAUAUAUAGUGCAGC”, the “apparent Kd” value reads like this: under setting [1], 6.51 nM; under setting [2], 6.65 nM.

“GUUUUCGCAUGAGGAUAUGCUCGCAUUUCAAGAGCAGAAGGUAUGUCUAUAGACAUGAGGAUCACCCAUGUAUCUAACUUUGAA”: the “apparent Kd” value by setting is: under setting [3], 352 nM; under setting [4], 65 nM.

Take “UAAGCCGGGUCUGCAUGAGCUUACAUGAGGAUCACCCAUGUAAGAAGGGACGCUACGUUAUAGUGUCAGGAUAUUGCGAACGGG”: the “apparent Kd” value reads like this: under setting [1], 5.15 nM; under setting [2], 5.66 nM.

As to “CAGAAGUCAGGAUAUGCUGCUCGUCACUUGCGUGAUGAGUAGCAGAAGGGACAUGAGGAUCACCCAUGUAAAGG”, the “apparent Kd” value was 160 nM under setting [1] and 417 nM under setting [2].

On to “UACCACCGCACGGACACGUCGAGUCAGGAUAUACAUGAGGAUCACCCAUGUGAAGGCCGGUUCAUGUAGAAGGGACAGGCGUUG”, for which the “apparent Kd” value is 49.8 nM under setting [1] and 100 nM under setting [2].

For the sequence “GGAAAUUAGCAAGGAUAUCGGCUCACUAUAACUUUAUGCCCUAGGACAUGAGGAUCACCCAUGUACGAGAAGGUGCUAACUACA”, the “apparent Kd” value is, setting by setting: under setting [1], 28.9 nM; under setting [2], 30.7 nM.

For the sequence “AGGUAACAUGAGGAUCACCCAUGUCAGGAUAUCAUAAAGAUUAGAUUAGAGAAGAGGUUGAGAAGGGACUAUAU”, the “apparent Kd” value reads like this: under setting [1], 44.9 nM; under setting [2], 38.4 nM.

Take “GAUUAGCUUGGAGGAUAUGGUACGGGCAGCUAACCAGAAGGCCAAGAACAUGAGGAUCACCCAUGUGCCGUUGGCCAUGGGAGG”: the “apparent Kd” value is, setting by setting: under setting [1], 37.1 nM; under setting [2], 13.2 nM.

For the sequence “UGGUACAUCGGAGGAUAUCAUGUAUAUACAUGAGGAUCACCCAUGUCGUACGAGAGUACGGAGAUUGAGAAGGCCGAUGUACCU”, the “apparent Kd” value under setting [3] stood at 39.4 nM and the “apparent Kd” value under setting [4] amounted to 15.3 nM.

With “AGAUUAUGAGGAUAUCGAGUUUAGUACAUGAGGAUCACCCAUGUUAUCCAGGUCUCGUUUCGAGAAGGCAUGAUUC”, the “apparent Kd” value under setting [1] came out at 33.5 nM and the “apparent Kd” value under setting [2] came to 30.9 nM.

In the case of “AAAAACUGAGGAUAUACGAAAAAAAAAAAAAAAAAAAAAAAACAUGAGGAUCACCCAUGUAGAAGGCAGAAAAA”, the “apparent Kd” value under setting [1] stood at 50.4 nM and the “apparent Kd” value under setting [2] was 38 nM.

The values are drawn from the EternaBench riboswitch data.
